Source: ChEMBL document CHEMBL1141911, “Discovery and SAR studies of a novel series of noncovalent cathepsin S inhibitors” (Bioorg Med Chem Lett, 2005)

tested on: JY; assay: Inhibitory concentration against Ii degradation in human JY cells (range IC50 = 0.6-0.8 uM); type: functional, cell-based
Method in brief: (§1)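 Inhibition of invariant chain (Ii) cleavage was measured in human JY cells, an antigen-presenting line. IC50 values are the mean of at least 3 runs.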

Row | Structure (SMILES) | IC50 [nM]
1 | Cn1c(=O)n(C2CCN(CCCn3nc(-c4ccc(C(F)(F)F)cc4)c4c3CCN(S(C)(=O)=O)C4)CC2)c2cc(Cl)ccc21 | 800

target: not listed separately; assay: Binding affinity against alpha-1A adrenergic receptor

Row | Structure (SMILES) | Ki [nM]
2 | N#Cc1ccccc1N1CCN(CC(O)Cn2nc(-c3ccc(I)cc3)c3c2CCN(C(N)=O)C3)CC1 (stereo unspecified) | 36
3 | N#Cc1ccccc1N1CCN(CC(Cn2nc(-c3ccc(I)cc3)c3c2CCN(C(N)=O)C3)OC(N)=O)CC1 (stereo unspecified) | 12

tested on: JY; assay: Inhibitory concentration against Ii degradation in human JY cells; type: functional, cell-based; method in brief: as §1

Row | Structure (SMILES) | IC50 [nM]
4 | CC(=O)N1CCc2c(c(-c3ccc(I)cc3)nn2CC(O)CN2CCN(c3ccccc3C#N)CC2)C1 (stereo unspecified) | 3900
5 | N#Cc1ccccc1N1CCN(CC(O)Cn2nc(-c3ccc(I)cc3)c3c2CCN(C(N)=O)C3)CC1 (stereo unspecified) | 1300
6 | N#Cc1ccccc1N1CCN(CC(Cn2nc(-c3ccc(I)cc3)c3c2CCN(C(N)=O)C3)OC(N)=O)CC1 (stereo unspecified) | 880

target: Cathepsin S (Homo sapiens, UniProt P25774); assay: Inhibitory concentration against cathepsin S
Sequence (P25774 whole entry): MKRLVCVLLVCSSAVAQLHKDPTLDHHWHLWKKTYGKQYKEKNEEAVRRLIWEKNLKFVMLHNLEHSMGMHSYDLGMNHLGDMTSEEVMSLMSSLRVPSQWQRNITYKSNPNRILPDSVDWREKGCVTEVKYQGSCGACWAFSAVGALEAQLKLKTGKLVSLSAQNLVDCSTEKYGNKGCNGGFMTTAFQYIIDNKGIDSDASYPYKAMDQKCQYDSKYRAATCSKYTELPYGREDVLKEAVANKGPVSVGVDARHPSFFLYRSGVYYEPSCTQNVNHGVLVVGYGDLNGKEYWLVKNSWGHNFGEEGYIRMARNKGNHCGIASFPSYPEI

Row | Structure (SMILES) | IC50 [nM]
7 | Cn1c(=O)n(C2CCN(CCCn3nc(-c4ccc(Cl)c(Cl)c4)c4c3CCN(S(C)(=O)=O)C4)CC2)c2cc(Cl)ccc21 | 150
8 | Cn1c(=O)n(C2CCN(CCCn3nc(-c4ccc(C(F)(F)F)cc4)c4c3CCN(S(C)(=O)=O)C4)CC2)c2cc(Cl)ccc21 | 100
9 | CC(=O)N1CCc2c(c(-c3ccc(Cl)cc3)nn2CC(O)CN2CCN(C(c3ccc(F)cc3)c3ccc(F)cc3)CC2)C1 (stereo unspecified) | 1000
10 | Cn1c(=O)n(C2CCN(CCCn3nc(-c4ccc(Cl)c(Cl)c4)c4c3CCN(S(C)(=O)=O)C4)CC2)c2ccccc21 | 50
11 | Cc1cc(-c2nn(CC(O)CN3CCC(n4c(=O)[nH]c5ccccc54)CC3)c3c2CN(S(C)(=O)=O)CC3)ccc1Cl (stereo unspecified) | 60
12 | CS(=O)(=O)N1CCc2c(c(-c3ccc(Br)cc3)nn2CCCN2CCC(n3c(=O)[nH]c4ccccc43)CC2)C1 | 50
13 | CS(=O)(=O)N1CCc2c(c(-c3ccc(C(F)(F)F)cc3)nn2CC(O)CN2CCC(n3c(=O)[nH]c4ccccc43)CC2)C1 (stereo unspecified) | 50
14 | CC(=O)N1CCc2c(c(-c3ccc(C(F)(F)F)cc3)nn2C[C@@H](O)CN2CCC(n3c(O)nc4ccc(Cl)cc43)CC2)C1 | 200
15 | CC(=O)N1CCc2c(c(-c3ccc(C(F)(F)F)cc3)nn2C[C@H](O)CN2CCC(n3c(O)nc4ccc(Cl)cc43)CC2)C1 | 180
16 | CS(=O)(=O)N1CCc2c(c(-c3ccc(C(F)(F)F)cc3)nn2CC(O)CN2CCC(n3c(=O)[nH]c4ccc(Cl)cc43)CC2)C1 (stereo unspecified) | 60
17 | CC(=O)N1CCc2c(c(-c3ccc(Cl)c(C)c3)nn2CC(O)CN2CCC(n3c(=O)n(C(C)C)c4ccccc43)CC2)C1 (stereo unspecified) | 100
18 | CCn1c(=O)n(C2CCN(CC(O)Cn3nc(-c4ccc(Cl)c(C)c4)c4c3CCN(C(C)=O)C4)CC2)c2ccccc21 (stereo unspecified) | 310
19 | Cn1c(=O)n(C2CCN(CCCn3nc(-c4ccc(Br)cc4)c4c3CCN(S(C)(=O)=O)C4)CC2)c2ccccc21 | 140
20 | CS(=O)(=O)N1CCc2c(c(-c3ccc(C(F)(F)F)cc3)nn2CCCN2CCC(n3c(=O)[nH]c4ccccc43)CC2)C1 | 50
21 | Cn1c(=O)n(C2CCN(CC(O)Cn3nc(-c4ccc(C(F)(F)F)cc4)c4c3CCN(S(C)(=O)=O)C4)CC2)c2cc(Cl)ccc21 (stereo unspecified) | 80
22 | CCCCn1c(=O)n(C2CCN(CC(O)Cn3nc(-c4ccc(Cl)c(C)c4)c4c3CCN(C(C)=O)C4)CC2)c2ccccc21 (stereo unspecified) | 140
23 | CC(=O)N1CCc2c(c(-c3ccc(C(F)(F)F)cc3)nn2CC(O)CN2CCC(n3c(=O)n(C)c4ccccc43)CC2)C1 (stereo unspecified) | 110
24 | CC(=O)N1CCc2c(c(-c3ccc(Cl)c(C)c3)nn2CC(O)CN2CCC(n3c(=O)n(C)c4ccccc43)CC2)C1 (stereo unspecified) | 500

Next, values leading:

Row | IC50 [nM] | Structure (SMILES)
25 | 210 | CC(=O)N1CCc2c(c(-c3ccc(Br)cc3)nn2CC(O)CN2CCC(n3c(=O)[nH]c4cccc(C)c43)CC2)C1 (stereo unspecified)
26 | 110 | CC(=O)N1CCc2c(c(-c3ccc(Br)cc3)nn2CC(O)CN2CCC(n3c(=O)[nH]c4cc(Cl)c(Cl)cc43)CC2)C1 (stereo unspecified)
27 | 130 | CC(=O)N1CCc2c(c(-c3ccc(Cl)c(C)c3)nn2CC(O)CN2CCC(n3c(=O)[nH]c4ccccc43)CC2)C1 (stereo unspecified)
28 | 350 | CC(=O)N1CCc2c(c(-c3ccc(Cl)c(C)c3)nn2C[C@H](O)CN2CCC(n3c(=O)[nH]c4ccc(Cl)cc43)CC2)C1
29 | 460 | CC(=O)N1CCc2c(c(-c3ccc(Cl)cc3)nn2CC(O)CN2CCC(n3c(=O)[nH]c4ccccc43)CC2)C1 (stereo unspecified)
30 | 100 | CC(=O)N1CCc2c(c(-c3ccc(Cl)c(C)c3)nn2CC(O)CN2CCC(n3c(=O)[nH]c4cc(C)ccc43)CC2)C1 (stereo unspecified)
31 | 50 | CS(=O)(=O)N1CCc2c(c(-c3ccc(Br)cc3)nn2CC(O)CN2CCC(n3c(=O)[nH]c4ccc(Cl)cc43)CC2)C1 (stereo unspecified)
32 | 100 | CC(=O)N1CCc2c(c(-c3ccc(C(F)(F)F)cc3)nn2CC(O)CN2CCC(n3c(=O)[nH]c4ccccc43)CC2)C1 (stereo unspecified)
33 | 80 | CC(=O)N1CCc2c(c(-c3ccc(Br)cc3)nn2CC(O)CN2CCC(n3c(=O)[nH]c4ccccc43)CC2)C1 (stereo unspecified)
34 | 120 | CC(=O)N1CCc2c(c(-c3ccc(I)cc3)nn2CC(O)CN2CCC(n3c(=O)[nH]c4ccccc43)CC2)C1 (stereo unspecified)
35 | 230 | CC(=O)N1CCc2c(c(-c3ccc(I)cc3)nn2CC(O)CN2CCC(n3c(=O)[nH]c4ccc(F)cc43)CC2)C1 (stereo unspecified)
36 | 140 | COc1ccc2c(c1)[nH]c(=O)n2C1CCN(CC(O)Cn2nc(-c3ccc(Br)cc3)c3c2CCN(C(C)=O)C3)CC1 (stereo unspecified)
